Measurements: ChEMBL document CHEMBL1151856, “Novel, potent, and radio-iodinatable somatostatin receptor 1 (sst1) selective analogues” (J Med Chem, 2009)
The source made the active and inactive calls. No cut-off for these calls is given here. Positions of bridges follow the written chain, without caps; N, C: chain ends. Non-standard residues stand in square brackets, D forms with d. Residues, ends and D or L forms follow the SMILES beside them. Phe(4-CH2NHiPr) = CC(C)NCc1ccc(C[C@H](N)C(=O)O)cc1

What was measured:
[1] = biological target: Somatostatin receptor type 3 (Homo sapiens, UniProt P32745); assay: Displacement of [125I]LTT-SRIF-28 from human sst3 receptor by autoradiography
Outline: (§1)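 Competition autoradiography on 20-μm cryostat sections of membrane pellets from cells expressing each cloned receptor. Buffer was 170 mM Tris-HCl pH 8.2 with 1% BSA, bacitracin and 10 mM MgCl2. Cold washes, 1-week film exposure, image quantification against isotope standards, IC50 derived.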

[2] = biological target: T1, Somatostatin receptor type 1 (Homo sapiens, UniProt P30872); assay: Displacement of [125I]LTT-SRIF-28 from human sst1 receptor by autoradiography; outline: as §1
[3] = biological target: Somatostatin receptor type 2 (Homo sapiens, UniProt P30874); assay: Displacement of [125I]LTT-SRIF-28 from human sst2 receptor by autoradiography; outline: as §1
[4] = biological target: Somatostatin receptor type 5 (Homo sapiens, UniProt P35346); assay: Displacement of [125I]LTT-SRIF-28 from human sst5 receptor by autoradiography; outline: as §1
[5] = biological target: Somatostatin receptor type 4 (Homo sapiens, UniProt P31391); assay: Displacement of [125I]LTT-SRIF-28 from human sst4 receptor by autoradiography
[6] = biological target: T1, Somatostatin receptor type 1; assay: Agonist activity at human sst1 receptor expressed in Chinese hamster CCL39 cells by luciferase reporter gene assay relative to somatostatin-14; format: functional, cell-based

Chain of Somatostatin receptor type 3 (P32745 whole entry): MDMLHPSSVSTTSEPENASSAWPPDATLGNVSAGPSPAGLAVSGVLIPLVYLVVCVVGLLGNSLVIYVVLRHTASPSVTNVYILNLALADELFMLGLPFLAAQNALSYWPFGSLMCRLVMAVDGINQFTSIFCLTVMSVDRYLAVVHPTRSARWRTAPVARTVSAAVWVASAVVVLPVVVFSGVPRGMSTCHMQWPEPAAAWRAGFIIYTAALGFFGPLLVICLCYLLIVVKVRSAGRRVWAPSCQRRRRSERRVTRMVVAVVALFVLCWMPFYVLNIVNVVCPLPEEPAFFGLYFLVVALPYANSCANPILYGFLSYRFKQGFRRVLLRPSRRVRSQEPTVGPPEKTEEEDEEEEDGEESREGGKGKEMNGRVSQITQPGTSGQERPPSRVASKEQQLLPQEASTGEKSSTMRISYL
Chain of Somatostatin receptor type 2 (P30874 whole entry): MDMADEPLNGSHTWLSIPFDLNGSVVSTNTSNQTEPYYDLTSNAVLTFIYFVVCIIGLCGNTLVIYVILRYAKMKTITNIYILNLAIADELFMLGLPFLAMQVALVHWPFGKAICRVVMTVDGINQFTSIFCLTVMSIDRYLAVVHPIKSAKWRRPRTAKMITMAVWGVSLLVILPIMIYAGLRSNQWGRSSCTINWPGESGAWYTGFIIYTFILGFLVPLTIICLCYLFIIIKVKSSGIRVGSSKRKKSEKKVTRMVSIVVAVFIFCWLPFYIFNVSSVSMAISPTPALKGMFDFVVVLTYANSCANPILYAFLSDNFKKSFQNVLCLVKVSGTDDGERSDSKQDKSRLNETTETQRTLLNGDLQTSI
T1 sequence (P30872 whole entry): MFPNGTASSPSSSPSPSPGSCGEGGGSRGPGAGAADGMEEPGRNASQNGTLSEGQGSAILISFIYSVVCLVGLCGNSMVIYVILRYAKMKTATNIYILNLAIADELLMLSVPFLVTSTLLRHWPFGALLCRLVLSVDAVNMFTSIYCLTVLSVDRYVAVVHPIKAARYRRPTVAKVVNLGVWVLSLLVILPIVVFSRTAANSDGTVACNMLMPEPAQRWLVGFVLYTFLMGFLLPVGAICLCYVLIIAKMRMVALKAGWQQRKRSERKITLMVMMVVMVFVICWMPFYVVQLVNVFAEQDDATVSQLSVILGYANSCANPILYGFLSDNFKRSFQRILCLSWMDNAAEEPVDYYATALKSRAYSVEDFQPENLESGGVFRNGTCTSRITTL
Chain of Somatostatin receptor type 4 (P31391 whole entry): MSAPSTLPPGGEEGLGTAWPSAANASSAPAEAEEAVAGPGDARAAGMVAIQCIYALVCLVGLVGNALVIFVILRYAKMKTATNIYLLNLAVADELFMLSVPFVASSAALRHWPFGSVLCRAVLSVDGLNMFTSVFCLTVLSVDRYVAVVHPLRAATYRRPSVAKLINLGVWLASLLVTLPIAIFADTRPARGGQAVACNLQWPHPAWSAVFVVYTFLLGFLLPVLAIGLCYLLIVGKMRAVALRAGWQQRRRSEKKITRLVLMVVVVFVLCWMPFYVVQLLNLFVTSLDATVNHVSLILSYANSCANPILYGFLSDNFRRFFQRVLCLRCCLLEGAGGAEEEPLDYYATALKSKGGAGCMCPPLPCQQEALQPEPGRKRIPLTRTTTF
Chain of Somatostatin receptor type 5 (P35346 whole entry): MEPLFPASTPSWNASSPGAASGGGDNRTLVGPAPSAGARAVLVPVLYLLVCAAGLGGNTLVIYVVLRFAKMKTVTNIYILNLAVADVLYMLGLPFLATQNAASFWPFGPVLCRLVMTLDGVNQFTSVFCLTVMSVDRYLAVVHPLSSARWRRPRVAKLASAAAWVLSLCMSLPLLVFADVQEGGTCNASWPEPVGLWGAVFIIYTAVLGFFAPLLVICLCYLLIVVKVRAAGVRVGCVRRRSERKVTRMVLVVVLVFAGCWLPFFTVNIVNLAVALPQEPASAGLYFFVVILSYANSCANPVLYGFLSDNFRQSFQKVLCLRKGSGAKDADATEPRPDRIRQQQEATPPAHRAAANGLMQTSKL

SMILES	IC50 [1] [nM]	IC50 [2] [nM]	IC50 [3] [nM]	IC50 [4] [nM]	IC50 [5] [nM]	Activity [6]	EC50 [6] [nM]
CC(C)NCc1ccc(C[C@@H]2NC(=O)[C@@H](Cc3c[nH]c4ccccc34)NC(=O)[C@H](Cc3ccccc3)NC(=O)[C@@H](NC(=O)[C@H](N)Cc3ccccc3)CSSC[C@@H](C(=O)N[C@H](C(N)=O)[C@@H](C)O)NC(=O)[C@H](Cc3ccccc3)NC2=O)cc1 (H-[dF]CF[dW][Phe(4-CH2NHiPr)]FCT-NH2; disulfide 2-7)	72	14	> 1000	> 1000	–	–	–
CC(C)NCc1ccc(C[C@@H]2NC(=O)[C@@H](N(C)C(=O)c3ccc4ccccc4c3)NC(=O)[C@H](Cc3ccccc3)NC(=O)[C@H](Cc3ccccc3)NC(=O)[C@H](CCCCN)NC(=O)[C@@H](N)CSSC[C@@H](C(=O)O)NC(=O)[C@H](CO)NC(=O)[C@H]([C@@H](C)O)NC(=O)[C@H](Cc3ccc(O)cc3)NC(=O)[C@H]([C@@H](C)O)NC2=O)cc1	> 1000	3.3	> 1000	> 1000	562	–	–
CC(C)NCc1ccc(C[C@@H]2NC(=O)[C@@H](Cc3c[nH]c4ccccc34)NC(=O)[C@H](Cc3ccccc3)NC(=O)[C@H](Cc3ccccc3)NC(=O)[C@H](CCCCN)NC(=O)[C@@H](N)CSSC[C@@H](C(=O)O)NC(=O)[C@H](Cc3ccccc3)NC(=O)[C@H]([C@@H](C)O)NC2=O)cc1 (H-CKFF[dW][Phe(4-CH2NHiPr)]TFC-OH; disulfide 1-9)	789	189	> 1000	> 1000	932	–	–
CC(C)NCc1ccc(C[C@@H]2NC(=O)[C@@H](Cc3c[nH]c4ccccc34)NC(=O)[C@H](Cc3ccccc3)NC(=O)[C@@H](N)CSSC[C@@H](C(=O)N[C@H](C(N)=O)[C@@H](C)O)NC(=O)[C@H](Cc3ccccc3)NC2=O)cc1 (H-CF[dW][Phe(4-CH2NHiPr)]FCT-NH2; disulfide 1-6)	> 1000	108	> 1000	> 1000	–	–	–
CC(C)NCc1ccc(C[C@@H]2NC(=O)[C@H](N(C)C(=O)c3ccc4ccccc4c3)NC(=O)[C@H](Cc3ccccc3)NC(=O)[C@@H](NC(=O)[C@H](N)Cc3ccc(O)cc3)CSSC[C@@H](C(=O)N[C@H](C(N)=O)[C@@H](C)O)NC(=O)[C@H](Cc3ccccc3)NC2=O)cc1	> 1000	–	> 1000	> 1000	> 1000	–	–
CC(C)NCc1ccc(C[C@@H]2NC(=O)[C@@H](N(C)C(=O)c3ccc4ccccc4c3)NC(=O)[C@H](Cc3ccccc3)NC(=O)[C@H](NC(=O)[C@@H](N)Cc3ccc(O)cc3)CSSC[C@@H](C(=O)N[C@@H](Cc3ccc4ccccc4c3)C(N)=O)NC(=O)[C@H](Cc3ccccc3)NC2=O)cc1	410	8.2	> 1000	> 1000	270	Active	–
CC(C)NCc1ccc(C[C@@H]2NC(=O)[C@@H](Cc3c[nH]c4ccccc34)NC(=O)[C@H](Cc3ccccc3)NC(=O)[C@H](Cc3ccccc3)NC(=O)[C@H](CCCCN)NC(=O)[C@@H](N)CSSC[C@@H](C(=O)O)NC(=O)[C@H](CO)NC(=O)[C@H]([C@@H](C)O)NC(=O)[C@H](Cc3ccccc3)NC(=O)[C@H]([C@@H](C)O)NC2=O)cc1 (H-CKFF[dW][Phe(4-CH2NHiPr)]TFTSC-OH; disulfide 1-11)	150	31	> 1000	> 1000	> 1000	–	–
CC(C)NCc1ccc(C[C@@H]2NC(=O)[C@H](N(C)C(=O)c3ccc4ccccc4c3)NC(=O)[C@H](Cc3ccccc3)NC(=O)[C@H](NC(=O)[C@@H](N)Cc3ccc(O)cc3)CSSC[C@@H](C(=O)N[C@@H](Cc3ccc4ccccc4c3)C(N)=O)NC(=O)[C@H](Cc3ccccc3)NC2=O)cc1	463	189	> 1000	> 1000	> 1000	–	–
CC(C)NCc1ccc(C[C@@H]2NC(=O)[C@@H](Cc3c[nH]c4ccccc34)NC(=O)[C@H](Cc3ccccc3)NC(=O)[C@H](Cc3ccccc3)NC(=O)[C@@H](N)CSSC[C@@H](C(=O)O)NC(=O)[C@H](Cc3ccccc3)NC(=O)[C@H]([C@@H](C)O)NC2=O)cc1 (H-CFF[dW][Phe(4-CH2NHiPr)]TFC-OH; disulfide 1-8)	> 1000	> 1000	> 1000	> 1000	> 1000	–	–
CC(C)NCc1ccc(C[C@@H]2NC(=O)[C@@H](N(C)C(=O)c3ccc4ccccc4c3)NC(=O)[C@H](Cc3ccccc3)NC(=O)[C@@H](N)CSSC[C@@H](C(=O)N[C@H](C(N)=O)[C@@H](C)O)NC(=O)[C@H](Cc3ccccc3)NC2=O)cc1	681	1	> 1000	> 1000	95	Active	3.9
CC(C)NCc1ccc(C[C@@H]2NC(=O)[C@@H](Cc3c[nH]c4ccccc34)NC(=O)[C@H](Cc3ccccc3)NC(=O)[C@H](Cc3ccccc3)NC(=O)[C@H](CCCCN)NC(=O)[C@@H](NC(=O)[C@@H](N)Cc3ccc(O)cc3)CSSC[C@@H](C(=O)O)NC(=O)[C@H](CO)NC(=O)[C@H]([C@@H](C)O)NC(=O)[C@H](Cc3ccccc3)NC(=O)[C@H]([C@@H](C)O)NC2=O)cc1 (H-YCKFF[dW][Phe(4-CH2NHiPr)]TFTSC-OH; disulfide 2-12)	> 1000	–	> 1000	–	> 1000	Active	–
C[C@@H](O)[C@H](NC(=O)[C@@H]1CSSC[C@H](NC(=O)[C@H](N)Cc2ccccc2)C(=O)N[C@@H](Cc2ccccc2)C(=O)N[C@H](Cc2c[nH]c3ccccc23)C(=O)N[C@@H](CCCCN)C(=O)N[C@@H]([C@@H](C)O)C(=O)N1)C(N)=O	–	> 1000	–	–	–	–	–
CC(C)NCc1ccc(C[C@@H]2NC(=O)[C@@H](N(C)C(=O)c3ccc4ccccc4c3)NC(=O)[C@H](Cc3ccccc3)NC(=O)[C@@H](N)CSSC[C@@H](C(N)=O)NC(=O)[C@H](Cc3ccc(O)cc3)NC2=O)cc1	252	4.7	> 1000	> 1000	–	Active	–
CC(C)NCc1ccc(C[C@@H]2NC(=O)[C@@H](N(C)C(=O)c3ccc4ccccc4c3)NC(=O)[C@H](Cc3ccccc3)NC(=O)[C@H](N)CSSC[C@@H](C(=O)N[C@@H](Cc3ccc4ccccc4c3)C(N)=O)NC(=O)[C@H](Cc3ccccc3)NC2=O)cc1 (single isomer, unassigned)	–	–	–	–	–	Active	–
CC(C)NCc1ccc(C[C@@H]2NC(=O)[C@H](N(C)C(=O)c3ccc4ccccc4c3)NC(=O)[C@H](Cc3ccccc3)NC(=O)[C@@H](N)CSSC[C@@H](C(N)=O)NC(=O)[C@H](Cc3ccc(O)cc3)NC2=O)cc1	> 1000	530	> 1000	> 1000	> 1000	–	–
CC(C)NCc1ccc(C[C@@H]2NC(=O)[C@@H](N(C)C(=O)c3ccc4ccccc4c3)NC(=O)[C@H](Cc3ccccc3)NC(=O)[C@@H](NC(=O)[C@H](N)Cc3ccc(O)cc3)CSSC[C@@H](C(=O)N[C@H](C(N)=O)[C@@H](C)O)NC(=O)[C@H](Cc3ccccc3)NC2=O)cc1	158	–	> 1000	> 1000	27	–	–
CC(C)NCc1ccc(C[C@@H]2NC(=O)[C@@H](Cc3c[nH]c4ccccc34)NC(=O)[C@H](Cc3ccccc3)NC(=O)[C@H](Cc3ccccc3)NC(=O)[C@H](CCCCN)NC(=O)[C@@H](N)CSSC[C@@H](C(=O)O)NC(=O)[C@H](CO)NC(=O)[C@H]([C@@H](C)O)NC(=O)[C@H](Cc3ccc(O)c([125I])c3)NC(=O)[C@H]([C@@H](C)O)NC2=O)cc1	–	3.6	–	–	–	–	–
CC(C)NCc1ccc(C[C@@H]2NC(=O)[C@@H](Cc3c[nH]c4ccccc34)NC(=O)[C@H](Cc3ccccc3)NC(=O)[C@@H](NC(=O)[C@@H](N)Cc3ccc(O)cc3)CSSC[C@@H](C(=O)N[C@H](C(N)=O)[C@@H](C)O)NC(=O)[C@H](Cc3ccccc3)NC(=O)[C@H]([C@@H](C)O)NC2=O)cc1 (H-YCF[dW][Phe(4-CH2NHiPr)]TFCT-NH2; disulfide 2-8)	60	150	> 1000	> 1000	> 1000	–	–
CC(C)NCc1ccc(C[C@@H]2NC(=O)[C@H](N(C)C(=O)c3ccc4ccccc4c3)NC(=O)[C@H](Cc3ccccc3)NC(=O)[C@@H](N)CSSC[C@@H](C(=O)N[C@H](C(N)=O)[C@@H](C)O)NC(=O)[C@H](Cc3ccccc3)NC2=O)cc1	253	37	> 1000	> 1000	–	–	–
